Assay outcomes from PubChem.
SENP1 FRET inh: human SENP1 catalytic domain inhibitors, primary screen, biochemical, FRET, uHTS; Sentrin-specific protease 1 (Homo sapiens), Q9P0U3; 0.21% of 360,000 active; inhibition, % at 10 µM; recombinant SENP1 catalytic domain, CyPet-SUMO1-YPet FRET cleavage; AID 624204, 2012;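 active = inhibition at least 30% at 10 µM, raw YFP signal under a set limit, fluorescence ratio 0.5 to 1.5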
Target sequence (Q9P0U3 419-644 limits assumed): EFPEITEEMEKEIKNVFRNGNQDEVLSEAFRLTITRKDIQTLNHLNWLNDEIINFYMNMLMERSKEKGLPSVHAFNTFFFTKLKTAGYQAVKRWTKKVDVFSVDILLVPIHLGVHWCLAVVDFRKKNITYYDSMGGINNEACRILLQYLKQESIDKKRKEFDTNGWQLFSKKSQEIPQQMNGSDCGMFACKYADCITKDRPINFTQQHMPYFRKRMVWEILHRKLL
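Test system: hSENP1 catalytic domain, recombinant; Amount: 20 pM final SENP1 enzyme; Medium: Tris pH 8 buffer plus EDTA, NaCl, BME, BSA, NP40, catalase; Schedule: 50 min enzyme reaction, room temperature, light-protected; Technique: FRET fluorescence in CFP and YFP emission channels; Controls: no-enzyme wells low, DMSO-plus-enzyme wells high control.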
SENP7 inh: SENP7 protease inhibitors, primary screen, biochemical, luminescence, uHTS | 1.5% of 330,000 active | Sentrin-specific protease 7 (Homo sapiens), Q9BQF6 | recombinant SENP7, Z-RLRGG-aminoluciferin luminescence, 40 min | inhibition, % at 5 µM | AID 434973, 2010;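 active = inhibition above about 50% at the single test dose, limit read from the data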
Platelet DG rel: inhibitors of platelet dense granule secretion, primary screen, cell-based, MLPCN, human platelets; human platelet-rich plasma, SFLLRN dense granule ATP release, luminescence; inhibition, %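 (compounds screened at 7.5 µM in platelet-rich plasma)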; 0.22% of 300,000 active;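 active = mean replicate score, as percent of positive control, at or above 50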
SENP6 inh: SENP6 protease inhibitors, primary screen, biochemical, luminescence, uHTS | Sentrin-specific protease 6 (Homo sapiens), Q9GZR1 | Recombinant SENP6 catalytic domain, aminoluciferin luminescence | inhibition, % at 10 µM | 1.8% of 330,000 active | AID 2599, 2010;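 active = inhibition above about 50% at the single tested dose, limit read from the data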
SENP8 block-1: SENP8 protease inhibitors, primary screen, biochemical, luminescence; purified SENP8, Z-RLRGG-aminoluciferin cleavage; inhibition, % at 10 µM; 1.2% of 330,000 active; AID 2540, 2010; in the data active = inhibition above about 50%
SENP8 block-2: human SENP8 protease inhibitors, primary screen, biochemical, fluorescence, Nedd8 protein substrate, uHTS. Sentrin-specific protease 8 (Homo sapiens), Q96LD8. recombinant SENP8. inhibition, % at 20 µM. 0.64% of 360,000 active. AID 602440, 2012; in the data active = inhibition mostly above about 40%, no sharp cut-off; inactive = mostly below about 27%
SENP8 conf: SENP8 protease inhibitors, retest, confirmation, biochemical, luminescence, single concentration | shares compounds with SENP7 inh | Recombinant SENP8, Z-RLRGG-aminoluciferin luminescence, 60 min | inhibition, % at 12.5 µM | 40% of 6,200 active | AID 488912, 2010;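 active = mean inhibition across replicates above about 50%, limit read from the data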
SENP6 confirm: SENP6 protease inhibitors, confirmation, biochemical, luminescence, single concentration | shares compounds with SENP7 inh | recombinant SENP6, Z-RLRGG-aminoluciferin luminescence | inhibition, % at 12.5 µM | 58% of 6,200 active | AID 488915, 2010
SENP7 conf: SENP7 protease inhibitors, retest, confirmation, biochemical, luminescence, single concentration. shares compounds with SENP7 inh. recombinant SENP7, Z-RLRGG-aminoluciferin luminescence, 40 min. inhibition, % at 12.5 µM. 69% of 6,200 active. AID 488917, 2010
Casp3 SENP sel: caspase-3 protease inhibitors, confirmation, selectivity assay for SENP inhibitor project, biochemical, single concentration; shares compounds with SENP7 inh; purified caspase-3, Z-DEVD-aminoluciferin luminescence, 60 min; inhibition, % at 12.5 µM; 60% of 6,200 active; AID 488918, 2010;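 active = mean inhibition above about 50%, limit read from the data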
Target sequence (P42574 28-227 limits assumed): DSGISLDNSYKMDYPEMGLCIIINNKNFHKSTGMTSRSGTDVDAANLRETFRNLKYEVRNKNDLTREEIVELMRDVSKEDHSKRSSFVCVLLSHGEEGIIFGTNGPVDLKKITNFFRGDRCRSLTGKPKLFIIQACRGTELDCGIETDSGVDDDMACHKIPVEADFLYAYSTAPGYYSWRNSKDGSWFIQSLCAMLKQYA
Luc interf: luminescence interference (SENP counter-screen); shares compounds with SENP7 inh; Pre-incubated SENP8/Z-RLRGG-aminoluciferin, luciferase luminescence interference; inhibition, % at 12.5 µM; 39% of 6,200 active; AID 488919;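 active = mean inhibition above about 50% when retested at one dose, limit read from the data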
A number is an active result; - = inactive; . = not tested or not shown. A selection: hits, their analogues and other compounds. The true share with any hit is near 2.6%.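 The calls were made as follows, unless noted: active = mean inhibition above about 50% in the one-dose retest (limit read from the data); inactive = the rest.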

SMILES	SENP1 FRET inh	SENP7 inh	Platelet DG rel	SENP6 inh	SENP8 block-1	SENP8 block-2	SENP8 conf	SENP6 confirm	SENP7 conf	Casp3 SENP sel	Luc interf
Cc1ccc2nc3sc(C(=O)N4CCOCC4)c(N)c3cc2c1	-	-	-	-	-	-	.	.	.	.	.
O=C(O)c1csc(-c2cccs2)n1	-	-	-	-	57.2	-	-	-	-	-	-
CC(=O)Nc1ccc(C(=O)COC(=O)C2CC2)c(F)c1	-	-	.	-	-	-	.	.	.	.	.
COc1cccc(-c2cc(C(=O)N3CCc4ccccc4C3)[nH]n2)c1	-	-	-	-	-	-	.	.	.	.	.
COc1ccc(C(=O)Nc2ccc(N3CCCCC3)cc2)cc1Br	-	68	-	-	-	-	-	-	-	-	-
COc1ccc(NC(=O)C2c3ccccc3OCC(=O)N2C2CC2)cc1 (stereo not given)	-	.	.	.	.	-	.	.	.	.	.
O=S(=O)(O)c1ccc(N=NNc2ccc(Br)cc2)cc1	-	89.9	-	89.5	89.9	-	90.9	91.1	98.8	85.2	93.0
O=C(CN(C(=O)c1csnn1)c1ccc2c(c1)OCCO2)NCc1ccccc1	-	-	-	-	-	-	.	.	.	.	.
COc1ccc(OC)c(C=NNC(=O)c2ccc(NS(=O)(=O)c3cccs3)cc2)c1	-	-	.	-	-	-	.	.	.	.	.
COc1ccc(-c2nc(-c3cccnc3)no2)cc1	-	84	-	77	67	-	78	78	96	86	-
CC(=O)Nc1ccc(N/C=C/C(=O)c2ccccc2)cc1	-	55	-	70	50	-	-	66	90	78	-
COc1ccc(-c2noc(C3CCCN(C(=O)c4ccccc4OC)C3)n2)cc1OC (stereo not given)	-	-	-	-	-	-	.	.	.	.	.
Oc1cccc(/C=C/c2ccc3cccc(O)c3n2)c1	-	96	-	94	94	-	97	98	102	92	97
COc1ccc(CCNC(=O)/C=C/c2ccco2)cc1	-	-	-	-	-	-	.	.	.	.	.
Oc1c(C=NCc2ccc(F)cc2)[nH]c2ccc(Br)c(Cl)c12	.	-	-	-	-	.	.	.	.	.	.
COC(=O)c1ccc(NC(=O)Nc2ccc(F)cc2)cc1	-	-	-	68	-	-	-	-	80	-	62
CC1CC(=O)NN=C1c1cccs1 (stereo not given)	-	-	-	-	-	-	.	.	.	.	.
Cc1nc2nc(-c3cccs3)cn2nc1C	-	-	-	-	-	-	.	.	.	.	.
O=c1/c(=C\c2ccc3c(c2)OCO3)sc2n1CCCN=2	-	69	-	78	55	-	-	-	61	-	-
OCCNCCO	-	-	-	-	-	-	.	.	.	.	.
